Source: ChEMBL document CHEMBL4219104, “Bicyclo((aryl)methyl)benzamides as inhibitors of GlyT1” (Bioorg Med Chem Lett, 2018)
Values after ≈ are worked out from the molar mass of the structure shown.

What was measured:
[1] = Octanol-water partition coefficient, log D of the compound at pH 7.4; assay type: physicochemical
Method in brief: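 logD determined empirically as ratio of compound partitioned between octanol and water at pH 7.4.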

[2] = Equilibrium solubility of the compound in phosphate buffer at pH 7.4 by UV-HPLC analysis; assay type: physicochemical
Method in brief: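 Equilibrium solubility determined at pH 7.4.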

[3] = Volume of distribution at steady state in Sprague-Dawley rat at 3 umol/kg, iv; assay type: ADME, organism-based; conditions: in vivo, read-out: Vdss
[4] = Oral bioavailability in Sprague-Dawley rat at 9 umol/kg; assay type: ADME, organism-based; conditions: in vivo
[5] = Tmax in Sprague-Dawley rat at 9 umol/kg, po; assay type: ADME, organism-based; conditions: in vivo
[6] = Ratio of drug level in brain to plasma in sc dosed CD-1 mouse; assay type: ADME, organism-based; conditions: read-out: BPR
Method in brief: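 CD-1 mice dosed subcutaneously; brain and plasma levels compared as brain-to-plasma ratio.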

[7] = Cmax in Sprague-Dawley rat at 9 umol/kg, po; assay type: ADME, organism-based; set-up: dose 9 umol/kg, route oral; conditions: in vivo
[8] = Ratio of drug level in brain to plasma in Sprague-Dawley rat at 3 umol/kg, iv; assay type: ADME; conditions: read-out: BPR

SMILES	logD [1]	solubility thermodynamic [2]	other results
CN1CCCC[C@H]1[C@@H](NC(=O)c1cccc(C(F)(F)F)c1Cl)c1ccccc1	2.9	124 µM (≈ 50.9 µg/mL)	–
Cc1cccc(C)c1C(=O)NC(c1ccncc1)C12CCC(CC1)CN2C (stereo not given)	1.4	–	–
CN1CC2CCC1([C@H](NC(=O)c1c(Cl)ccnc1Cl)c1ccccc1)CC2	1.1	> 500 µM	–
Cc1cccc(C)c1C(=O)NC(c1ccccc1)C12CC(CN1)C2 (stereo not given)	0.8	–	–
Cc1cccc(C)c1C(=O)NC(c1ccccc1)C12CC(CN1C)C2 (stereo not given)	1.1	–	–
CCN1C2CCC1(C(NC(=O)c1c(C)cccc1C)c1ccccc1)CC2 (stereo not given)	2.1	–	–
Cc1cccc(C)c1C(=O)NC(c1ccccc1)C12CCC(CC1)N2C1CC1 (stereo not given)	1.1	–	–
Cc1ccnc(C)c1C(=O)N[C@H](c1ccccc1)C12CCC(CC1)CN2C	0.8	373 µM (≈ 136 µg/mL)	–
Cc1cccc(C)c1C(=O)NC(c1ccc(S(=O)(=O)CC2CC2)cc1)C12CCC(CC1)CN2C (stereo not given)	2	–	–
CCN1CC2CC1(C(NC(=O)c1c(C)cccc1C)c1ccccc1)C2 (stereo not given)	1.1	–	–
CN1CC2CCC1([C@H](NC(=O)c1ccncc1Br)c1ccccc1)CC2	–	> 500 µM	–
Cc1cccc(C)c1C(=O)NC(c1ccccc1)C12CCC(CC1)CN2 (stereo not given)	1.3	–	–
Cc1cccc(C)c1C(=O)NC(c1ccncc1)C12CCC(CC1)N2 (stereo not given)	0.9	–	–
Cc1ccc(C(NC(=O)c2c(C)cccc2C)C23CCC(CC2)CN3C)o1 (stereo not given)	1.5	–	–
Cc1cccc(C)c1C(=O)NC(c1ccccc1)C12CCC(CC1)N2 (stereo not given)	1.4	–	–
COc1cccc(OC)c1C(=O)N[C@H](c1ccccc1)C12CCC(CC1)CN2C	0.7	495 µM (≈ 195 µg/mL)	–
Cc1cccc(C)c1C(=O)NC(c1ccccc1)C12CCC(CC1)N2C (stereo not given)	1.9	–	–
Cc1cccc(C)c1C(=O)NC(c1ccccc1)C12CCC(CC1)N2C(C)C (stereo not given)	1.9	–	–
COc1cncc(Cl)c1C(=O)N[C@H](c1ccccc1)C12CCC(CC1)CN2C	1	> 500 µM	–

More lines, main results first:

logD [1]	solubility thermodynamic [2]	SMILES	other results
1.3	462 µM (≈ 177 µg/mL)	CN1CC2CCC1([C@H](NC(=O)c1c(N)cccc1Cl)c1ccccc1)CC2	–
1.3	> 500 µM	CSc1ncccc1C(=O)N[C@H](c1ccccc1)C12CCC(CC1)CN2C	–
2.1	–	Cc1cccc(C)c1C(=O)NC(c1cccc(-c2cnn(C)c2)c1)C12CCC(CC1)CN2C (stereo not given)	–
2.2	498 µM (≈ 201 µg/mL)	CN1CC2CCC1([C@H](NC(=O)c1ccnc(Cl)c1Cl)c1ccccc1)CC2	–
1.9	> 500 µM	CN1CC2CCC1([C@H](NC(=O)c1c(Cl)cccc1Cl)c1ccccc1)CC2	–
1.4	481 µM (≈ 194 µg/mL)	CN1CC2CCC1([C@H](NC(=O)c1c(Cl)cncc1Cl)c1ccccc1)CC2	–
2.2	493 µM (≈ 199 µg/mL)	CN1CC2CCC1([C@H](NC(=O)c1cccc(Cl)c1Cl)c1ccccc1)CC2	–
2.4	> 500 µM	CN1CC2CCC1([C@H](NC(=O)c1ccnc(C(F)(F)F)c1F)c1ccccc1)CC2	–
2.7	> 500 µM	CN1CC2CCC1([C@@H](NC(=O)c1cccc(C(F)(F)F)c1Cl)c1ccccc1)CC2	–
1.9	414 µM (≈ 150 µg/mL)	Cc1cccc(C)c1C(=O)N[C@H](c1ccccc1)C12CCC(CC1)CN2C	Vd [3]: 1.8 L/kg; bioavailability [4]: 105%; Tmax [5]: 1 h; Kp [6]: 0.4; Cmax [7]: 2450 nM; Kp [8]: 0.2
2.7	> 482 µM	CN1CC2CCC1([C@H](NC(=O)c1cccc(C(F)(F)F)c1Cl)c1ccccc1)CC2	–
2.4	–	CN1CC2CCC1(C(NC(=O)c1cccc(C(F)(F)F)c1Cl)c1ccncc1)CC2 (racemic)	–
1.6	–	CN1CC2CCC1(C(NC(=O)c1cccc(C(F)(F)F)c1Cl)c1ccccn1)CC2 (racemic)	–
3	–	Cc1ccccc1C(NC(=O)c1cccc(C(F)(F)F)c1Cl)C12CCC(CC1)CN2C (racemic)	–
2.3	–	CN1CC2CCC1(C(NC(=O)c1cccc(C(F)(F)F)c1Cl)c1cccnc1)CC2 (racemic)	–
3.3	–	CN1CC2CCC1(C(NC(=O)c1cccc(C(F)(F)F)c1Cl)c1cccc(Br)c1)CC2 (racemic)	–
2	–	CN1CC2CCC1(C(NC(=O)c1cccc(C(F)(F)F)c1Cl)c1ccco1)CC2 (racemic)	–
3	–	Cc1cccc(C(NC(=O)c2cccc(C(F)(F)F)c2Cl)C23CCC(CC2)CN3C)c1 (racemic)	–
2.7	–	COc1ccc(C(NC(=O)c2cccc(C(F)(F)F)c2Cl)C23CCC(CC2)CN3C)cc1 (racemic)	–
2.7	–	CN1CC2CCC1(C(NC(=O)c1cccc(C(F)(F)F)c1Cl)c1ccccc1)CC2 (racemic)	–
